How the values were obtained:
[1] = Cytotoxicity against human P4R5 MAGI cells; type: cell-based
In short: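 P4R5 cells express CD4, CXCR4, CCR5 and an HIV LTR-driven β-galactosidase reporter. They were seeded at 4×10^3 cells per well in DMEM/10% FBS with puromycin (1 µg/mL).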

[2] = molecular target: Human immunodeficiency virus type 1 integrase (Human immunodeficiency virus 1, UniProt Q7ZJM1); assay: Inhibition of HIV integrase strand transfer activity using 5'-biotin/3'-Cy5-labeled DNA substrate preincubated for 5 mins followed by substrate addition measured after 30 mins by HTS assay
[3] = molecular target: Human immunodeficiency virus type 1 reverse transcriptase (Human immunodeficiency virus 1, UniProt Q72547); assay: Inhibition of HIV1 reverse transcriptase RNaseH activity using 3'-fluorescein/5'-Dabcyl labeled HTS-1 substrate
[4] = test system: Human immunodeficiency virus 1; assay: Antiviral activity against HIV1 infected in CD4/CXCR4/CCR5 expressing human P4R5 MAGI cells preincubated with cells for 24 hrs followed by viral infection measured after 48 hrs by beta-galactosidase reporter gene assay; type: functional, organism-based
Gag-Pol polyprotein = Gag-Pol polyprotein (Human immunodeficiency virus type 1 group M subtype B (isolate HXB2)(HIV-1), UniProt P04585); assay: Inhibition of HIV1 reverse transcriptase polymerase activity using 18 nucleotide DNA primer and 100 nucleotide DNA template after 30 mins; parameters: species or system Human immunodeficiency virus 1
In short: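 Full-length RT at 20 nM with 40 nM template/primer (18-nt DNA primer on 100-nt DNA template) and 10 µM dNTPs in 50 mM Tris pH 7.8, 50 mM NaCl. Started with 6 mM MgCl2, with 1% DMSO and increasing compound concentrations. Primer extension ran 30 min at 37 °C and was stopped with 100 mM EDTA.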

[5] = Effective permeability of the compound at 10 uM after 5 hrs by PAMPA; type: ADME
In short: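 Lipid-precoated PAMPA plates thawed 30 min at room temperature. Compounds diluted from 10 mM DMSO stock into DPBS to 10 µM final and placed in donor wells, with DPBS in acceptor wells. Incubated 5 h at 25 °C without agitation. Donor and acceptor concentrations measured by LC-MS/MS. Pe calculated from acceptor and equilibrium concentrations, filter area 0.3 cm² and well volumes.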

Sequence of Human immunodeficiency virus type 1 integrase (Q7ZJM1 whole entry): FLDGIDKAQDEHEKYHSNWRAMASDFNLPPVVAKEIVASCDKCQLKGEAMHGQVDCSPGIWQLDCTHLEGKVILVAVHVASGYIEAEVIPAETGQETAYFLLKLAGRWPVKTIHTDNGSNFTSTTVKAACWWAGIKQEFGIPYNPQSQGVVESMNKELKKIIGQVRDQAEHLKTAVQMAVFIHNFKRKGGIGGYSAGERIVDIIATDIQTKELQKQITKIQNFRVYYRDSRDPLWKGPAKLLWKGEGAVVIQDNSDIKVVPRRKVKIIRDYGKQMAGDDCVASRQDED

SMILES | CC50 [1] [µM] | IC50 [2] [µM] | IC50 [3] [µM] | EC50 [4] [µM] | IC50 (Gag-Pol polyprotein) [µM] | Peff [5] [×10⁻⁶ cm/s]
Cc1ccc(-c2ccc(Sc3cc(=O)n(O)c(=O)[nH]3)cc2)cc1 | > 100 | > 1 | 0.006 | 7.5 | 7 | 
O=c1cc(Sc2ccc([N+](=O)[O-])cc2)[nH]c(=O)n1O | > 100 | 3.4 | 0.012 | > 20 | > 10 | 0.032
O=c1cc(Sc2ccc(-c3cccc(F)c3)cc2)[nH]c(=O)n1O | > 100 | > 1 | 0.005 | 7.2 | 10 | 
Cc1ccc(Sc2cc(=O)n(O)c(=O)[nH]2)cc1 | > 100 | 2.8 | 0.033 | > 20 | > 10 | 0.92
O=c1cc(Sc2ccccc2C(F)(F)F)[nH]c(=O)n1O | > 100 | 0.88 | 0.012 | 6.6 | > 10 | 
O=c1cc(Sc2ccc(Br)cc2)[nH]c(=O)n1O |  |  | 0.01 |  | 7 | 
O=c1cc(Sc2ccccc2-c2ccc(C(F)(F)F)cc2)[nH]c(=O)n1O | > 100 | > 100 | 0.013 | 7 | > 10 | 
O=c1cc(Sc2ccc(C(F)(F)F)cc2)[nH]c(=O)n1O | > 100 | > 10 | 0.031 | > 20 | > 10 | 
O=c1cc(Sc2ccccc2)[nH]c(=O)n1O | > 100 | 1.1 | 0.016 | 11 | > 10 | 
O=c1cc(Sc2ccc(-c3ccccc3)cc2)[nH]c(=O)n1O |  |  | 0.09 |  | 3.2 | 
O=c1cc(Sc2ccc(-c3cccc(C(F)(F)F)c3)cc2)[nH]c(=O)n1O | > 100 | > 100 | 0.008 | > 20 | > 10 | 
O=c1cc(Sc2ccccc2-c2ccc(F)cc2)[nH]c(=O)n1O | > 100 | > 100 | 0.012 | 11 | > 10 | 
O=c1cc(Sc2cccc3ccccc23)[nH]c(=O)n1O | > 100 | 0.79 | 0.007 | 6.3 | 10 | 
O=c1cc(Sc2ccccc2F)[nH]c(=O)n1O | > 100 | 0.77 | 0.015 | 4.7 | > 10 | 
O=c1[nH]c(Sc2ccc(Br)cc2)c(Br)c(=O)n1O |  |  | 0.07 |  | 5 | 
O=c1cc(Sc2ccc(-c3ccc(Cl)cc3)cc2)[nH]c(=O)n1O | > 100 | > 1 | 0.007 | 16 | > 10 | 
O=c1cc(Sc2ccc(Cl)cc2)[nH]c(=O)n1O | > 100 | 0.64 | 0.012 | > 20 | > 10 | 0.35
O=c1cc(Sc2ccc(-c3ccc(F)cc3)cc2)[nH]c(=O)n1O | > 100 | > 1 | 0.006 | 12 | > 10 | 
COc1cccc(Sc2cc(=O)n(O)c(=O)[nH]2)c1 | > 100 | 2.7 | 0.013 | 16 | > 10 | 
O=c1cc(Sc2cccc(Cl)c2)[nH]c(=O)n1O | > 100 | 0.59 | 0.011 | 6.3 | > 10 | 
O=c1cc(Sc2cccc(Br)c2)[nH]c(=O)n1O | > 100 | 1.2 | 0.011 | 8.2 | > 10 | 
O=c1cc(Sc2cccc(-c3cccc(C(F)(F)F)c3)c2)[nH]c(=O)n1O | > 100 | > 1 | 0.007 | 8.3 | 7.7 | 
O=c1cc(Sc2cccc(F)c2)[nH]c(=O)n1O | > 100 | 0.49 | 0.014 | 9.1 | > 10 | 

SMILES | CC50 [1] [µM] | IC50 [2] [µM] | IC50 [3] [µM] | EC50 [4] [µM] | IC50 (Gag-Pol polyprotein) [µM] | Peff [5] [×10⁻⁶ cm/s]
COc1ccc(Sc2cc(=O)n(O)c(=O)[nH]2)cc1 | > 100 | 3.6 | 0.012 | > 20 | > 10 | 
O=c1cc(Sc2cccc(-c3ccc(F)cc3)c2)[nH]c(=O)n1O | > 100 | > 0.14 | 0.005 | 5 | 9.9 | 
COc1ccc(-c2ccc(Sc3cc(=O)n(O)c(=O)[nH]3)cc2)cc1 | > 100 | > 100 | 0.006 | 10 | 10 | 
COc1cc(OC)cc(-c2ccc(Sc3cc(=O)n(O)c(=O)[nH]3)cc2)c1 | > 100 | > 100 | 0.006 | 17 | > 10 | 
CCc1ccccc1Sc1cc(=O)n(O)c(=O)[nH]1 | > 100 | 0.75 | 0.01 | 6.2 | > 10 | 
O=c1cc(Sc2cccc(-c3ccc(C(F)(F)F)cc3)c2)[nH]c(=O)n1O | > 100 | > 0.14 | 0.007 | 11 | 10 | 
O=c1cc(Sc2ccc(-c3ccc(O)cc3)cc2)[nH]c(=O)n1O | > 100 | 0.17 | 0.004 | > 20 | > 10 | 0.039
O=c1cc(Sc2cccc(-c3ccc(Cl)cc3)c2)[nH]c(=O)n1O | > 100 | > 1 | 0.005 | 10 | 7.8 | 
COc1ccc(-c2ccc(Sc3cc(=O)n(O)c(=O)[nH]3)cc2)cc1F | > 100 | > 0.14 | 0.004 | 8 | 6.8 | 
COc1cccc(-c2ccc(Sc3cc(=O)n(O)c(=O)[nH]3)cc2)c1 | > 100 | > 1 | 0.005 | 7.7 | 10 | 
Cc1cc(-c2ccc(Sc3cc(=O)n(O)c(=O)[nH]3)cc2)ccc1F | > 100 | > 10 | 0.005 | 18 | > 10 | 
COc1ccc(-c2ccc(Sc3cc(=O)n(O)c(=O)[nH]3)cc2)cc1OC | > 100 | 0.33 | 0.004 | > 20 | 10 | 0.9
O=c1cc(Sc2cccc(C(F)(F)F)c2)[nH]c(=O)n1O | > 100 | 0.88 | 0.013 | 6.2 | > 10 | 
CCc1ccc(Sc2cc(=O)n(O)c(=O)[nH]2)cc1 | > 100 | 1.3 | 0.01 | 11 | > 10 | 
O=c1cc(Sc2cccc(-c3ccc(F)c(Cl)c3)c2)[nH]c(=O)n1O | > 100 | > 1 | 0.005 | 11 | 5.6 | 
COc1cccc(-c2ccc(Nc3cc(=O)n(O)c(=O)[nH]3)cc2)c1 | > 25 |  |  | > 25 |  | 
O=c1cc(Sc2cccc(-c3cccc(F)c3)c2)[nH]c(=O)n1O | > 100 | 0.24 | 0.006 | 6.5 | 9.6 | 
O=c1[nH]c(Sc2ccc(Br)cc2)c(I)c(=O)n1O |  |  | 0.12 |  | 0.46 | 
O=c1cc(Sc2ccc(F)cc2)[nH]c(=O)n1O | > 100 | 6.8 | 0.037 | > 20 | > 10 | 
O=c1cc(Sc2ccc(-c3ccc(C(F)(F)F)cc3)cc2)[nH]c(=O)n1O | > 100 | > 1 | 0.039 | 12 | 8.4 | 
COc1ccccc1Sc1cc(=O)n(O)c(=O)[nH]1 | > 100 | 8.4 | 0.017 | 9 | > 10 | 
O=c1cc(Sc2ccc(O)cc2)[nH]c(=O)n1O | > 100 | 1.6 | 0.011 | > 20 | > 10 | 
O=c1cc(Sc2ccccc2Br)[nH]c(=O)n1O | > 100 | 1.1 | 0.008 | 6.5 | > 10 | 

Source: ChEMBL document CHEMBL4270570 (Eur J Med Chem, 2018)
